Results of several laboratories.
Each line is one published result; the experiments were not run side by side.
Target: Dual specificity tyrosine-phosphorylation-regulated kinase 2 (DYRK2, Homo sapiens, UniProt Q92630)
One construct used (Q92630 1-601): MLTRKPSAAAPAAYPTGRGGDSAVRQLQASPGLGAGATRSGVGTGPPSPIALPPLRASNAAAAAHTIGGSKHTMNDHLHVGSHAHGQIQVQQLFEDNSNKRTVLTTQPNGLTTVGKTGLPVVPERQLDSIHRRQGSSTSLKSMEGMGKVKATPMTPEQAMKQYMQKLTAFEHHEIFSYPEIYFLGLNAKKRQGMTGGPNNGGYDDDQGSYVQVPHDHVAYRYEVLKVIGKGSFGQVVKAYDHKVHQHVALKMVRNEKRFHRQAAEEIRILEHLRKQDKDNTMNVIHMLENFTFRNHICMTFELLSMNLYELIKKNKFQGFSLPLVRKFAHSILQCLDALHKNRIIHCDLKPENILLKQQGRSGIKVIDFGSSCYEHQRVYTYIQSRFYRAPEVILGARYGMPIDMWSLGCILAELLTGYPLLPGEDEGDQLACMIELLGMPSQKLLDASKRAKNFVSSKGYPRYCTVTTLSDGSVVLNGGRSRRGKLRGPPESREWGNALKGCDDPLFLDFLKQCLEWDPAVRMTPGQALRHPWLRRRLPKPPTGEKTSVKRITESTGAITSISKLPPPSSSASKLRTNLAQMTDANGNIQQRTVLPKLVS

Structure (SMILES)	observed	mode	technique	tested at	quantity	value
NS(=O)(=O)c1cc(NC(=O)C2(c3ccccc3Cl)CC2)ccc1Oc1cccc(Cl)c1	cell-free assay	–	competition with immobilised ligand	1 µM	remaining binding	81%
O=C(O)c1ccc2c(c1)nc(Nc1ccc(F)c(Cl)c1)c1ncncc12	enzyme activity	inhibitor	radiometric	1 µM	remaining activity	41%
Cc1ccc(NC(=O)c2ccc(CN3CCN(C)CC3)cc2)cc1Nc1nc(-c2cccnc2)cs1	cell-free assay	–	–	0.5 µM	remaining signal	109%
FC(F)(F)Oc1cccc(-c2cnc3ccc(-c4ccncc4)nn23)c1	enzyme activity	inhibitor	radiometric	5 µM	activity vs control	46%
Cn1cncc1C1=CN(c2ncnc3[nH]cnc23)CCS1	enzyme activity	inhibitor	radiometric	2 µM	inhibition	91.2%
Nc1ncnc2occ(-c3ccc(NC(=O)Nc4cc(C(F)(F)F)ccc4F)cc3)c12	cell-free assay	inhibitor	–	20 µM	remaining signal	19%
C[C@@H]1CN(c2cc(-c3n[nH]c4ccc(OC5(C)CC5)cc34)ncn2)C[C@H](C)O1	cell-free assay	–	competition with immobilised ligand	0.1 µM	remaining binding	98%
COc1cccc(CCNc2nc3cc(C(=O)O)ccc3c3cncnc23)c1	enzyme activity	inhibitor	radiometric	1 µM	remaining activity	59%
O=C(O)c1cc(-c2ccc(C3CCNCC3)cc2)c2ccc(-c3ccc(C(F)(F)F)cc3)cc2c1	cell-free assay	–	competition with immobilised ligand	1 µM	remaining binding	100%
O=C(O)c1ccc2c(c1)nc(Nc1cccc(F)c1)c1ccncc12	enzyme activity	inhibitor	radiometric	1 µM	remaining activity	13%
CCCCN(CCCC)C(=O)CN1C[C@@H](c2cc(OC)c3c(c2)OCO3)[C@H](C(=O)O)[C@H]1CC(C)(C)CCC	cell-free assay	–	competition with immobilised ligand	1 µM	remaining binding	82.9%
O=C(O)c1ccc2c(c1)nc(NCc1ccccc1)c1ncncc12	enzyme activity	inhibitor	radiometric	1 µM	remaining activity	37%
COc1ccc(COc2ccc(Cc3cnc(N)nc3N)cc2OC)cc1	cell-free assay	–	–	0.5 µM	remaining signal	105%
Cc1cc(C)c(-n2ccn3nc(-c4cccnc4)cc23)cc1NC(=O)c1cc(C#N)cc(S(F)(F)(F)(F)F)c1	cell-free assay	–	competition with immobilised ligand	0.1 µM	remaining binding	82.5%
O=C(O)c1ccc2c(c1)nc(NCCc1cccc(F)c1)c1ncncc12	enzyme activity	inhibitor	radiometric	1 µM	remaining activity	52%
O=C(NCCCC1CCCCC1)c1ccc(CNC(=O)c2cnn(-c3ccccc3)c2C(F)(F)F)cc1	cell-free assay	–	competition with immobilised ligand	0.1 µM	remaining binding	100%
CCN(CC)CCNC(=O)c1c(C)[nH]c(/C=C2\C(=O)Nc3ccc(F)cc32)c1C	enzyme activity	inhibitor	–	0.3 µM	inhibition	-5%
Cc1cc(NC(=O)c2cccc3cc(-c4cccc5[nH]nc(N)c45)ccc23)ccc1F	enzyme activity	inhibitor	–	0.1 µM	activity vs control	98%
COc1cccc(Nc2nc3cc(C(=O)O)ccc3c3cnccc23)c1	enzyme activity	inhibitor	radiometric	1 µM	remaining activity	14%
Cc1ccc(Nc2nccc(N(C)c3ccc4c(C)n(C)nc4c3)n2)cc1S(N)(=O)=O	enzyme activity	inhibitor	–	10 µM	inhibition	-3%
